{"data": "Published values pooled from the literature", "target": "Myosin light chain kinase 2, skeletal/cardiac muscle (MYLK2, Homo sapiens, UniProt Q9H1R3)", "note": "Compare with care: the assays were run in different laboratories."}
{"Structure (SMILES)": "CS(=O)(=O)NCC[C@H](NC(=O)c1cncc2c1cnn2-c1ccc(F)cc1)c1ccnc(S(C)(=O)=O)c1", "test": "cell-free assay, competition with immobilised ligand", "conditions": "1 µM", "measurement": "remaining binding", "result": "93%"}
{"Structure (SMILES)": "CC(C)(C)c1nc(-c2cccc(NS(=O)(=O)c3c(F)cccc3F)c2F)c(-c2ccnc(N)n2)s1", "test": "enzyme activity, inhibitor, radiometric", "conditions": "1 µM", "measurement": "remaining activity", "result": "112%"}
{"Structure (SMILES)": "O=C(NCc1ncc(C(F)(F)F)cc1Cl)c1ccc2c(c1)C1(CCS(=O)(=O)CC1)[C@H](C1CC1)N2S(=O)(=O)c1ccc(F)cc1", "test": "cell-free assay, competition with immobilised ligand", "conditions": "1 µM", "measurement": "remaining binding", "result": "100%"}
{"Structure (SMILES)": "O=C1c2ccccc2-c2n[nH]c3cccc1c23", "test": "enzyme activity, inhibitor", "conditions": "0.5 µM", "measurement": "activity vs control", "result": "22.2%"}
{"Structure (SMILES)": "CNC(=O)c1ccc(Nc2ncc(C(F)(F)F)c(NCc3nccnc3N(C)S(C)(=O)=O)n2)cc1", "test": "cell-free assay, competition with immobilised ligand", "conditions": "0.1 µM", "measurement": "remaining binding", "result": "63%"}
{"Structure (SMILES)": "Cc1ccc(NC(=O)c2ccc(CN3CCN(C)CC3)cc2)cc1Nc1nc(-c2cccnc2)cs1", "test": "cell-free assay", "conditions": "0.5 µM", "measurement": "remaining signal", "result": "98.7%"}
{"Structure (SMILES)": "O=C(Nc1cnn(-c2csc(C(=O)NC3COC3)c2)c1)Nc1c(F)cccc1Cl", "test": "enzyme activity, inhibitor", "conditions": "5 µM", "measurement": "remaining activity", "result": "83.5%"}
{"Structure (SMILES)": "Cc1nc(Cc2cccc(C(F)(F)F)c2)sc1-c1ccc(C(N)=O)nc1", "test": "cell-free assay, competition with immobilised ligand", "conditions": "1 µM", "measurement": "remaining binding", "result": "77%"}
{"Structure (SMILES)": "CCN(CC)CCNC(=O)c1c(C)[nH]c(/C=C2\\C(=O)Nc3ccc(F)cc32)c1C", "test": "enzyme activity, inhibitor", "conditions": "10 µM", "measurement": "inhibition", "result": "92%"}
{"Structure (SMILES)": "COc1cc2ncnc(Nc3ccc(Oc4ccccc4)c(C)c3C)c2cc1OC", "test": "enzyme activity, inhibitor", "conditions": "1 µM", "measurement": "inhibition", "result": "-5%"}
{"Structure (SMILES)": "Cc1cc(NC(=O)c2cccc3cc(-c4cccc5[nH]nc(N)c45)ccc23)ccc1F", "test": "enzyme activity, inhibitor", "conditions": "0.1 µM", "measurement": "activity vs control", "result": "97%"}
{"Structure (SMILES)": "CC(C)(O)[C@H]1CC[C@H](Nc2ccc3ncc(-c4cccc(C(F)(F)F)c4)n3n2)CC1", "test": "enzyme activity, inhibitor", "conditions": "1 µM", "measurement": "remaining activity", "result": "96.7%"}
{"Structure (SMILES)": "Cc1sc(C(=O)NC2COC2)cc1-n1cc(NC(=O)Nc2c(F)cccc2Cl)cn1", "test": "enzyme activity, inhibitor", "conditions": "10 µM", "measurement": "remaining activity", "result": "78.7%"}
{"Structure (SMILES)": "O=C1NC(=O)c2cc(Nc3ccc(F)cc3)c(Nc3ccc(F)cc3)cc21", "test": "cell-free assay", "conditions": "0.5 µM", "measurement": "remaining signal", "result": "98.7%"}
{"Structure (SMILES)": "CN(C)C(=O)Cn1cc(-c2nc([C@@](C)(c3ccc(-c4cnc(N)nc4)cc3)C3CC3)no2)cn1", "test": "cell-free assay, competition with immobilised ligand", "conditions": "1 µM", "measurement": "remaining binding", "result": "100%"}
{"Structure (SMILES)": "CNC(=O)c1cc(Oc2ccc(NC(=O)Nc3ccc(Cl)c(C(F)(F)F)c3)cc2)ccn1", "test": "enzyme activity, inhibitor", "conditions": "0.3 µM", "measurement": "inhibition", "result": "4%"}
{"Structure (SMILES)": "Nc1ncnc2occ(-c3ccc(NC(=O)Nc4cc(C(F)(F)F)ccc4F)cc3)c12", "test": "enzyme activity, inhibitor", "conditions": "20 µM", "measurement": "remaining activity", "result": "1.4%"}
{"Structure (SMILES)": "C[C@H](c1ccnc(Nc2nc3ccc(-c4cc(N(C)C)ncn4)cc3[nH]2)c1)N1CCN(C(=O)CC(F)(F)F)CC1", "test": "cell-free assay, competition with immobilised ligand", "conditions": "0.1 µM", "measurement": "remaining binding", "result": "92%"}
{"Structure (SMILES)": "COc1cc(Cl)c(C(=O)N[C@@H](CN[C@H]2CC[C@@H](N)CC2)Cc2ccc(C#N)cc2)cc1-c1ccc(CN[C@H](C)c2ccc(C)cc2)o1", "test": "enzyme activity, inhibitor", "conditions": "1 µM", "measurement": "remaining activity", "result": "99%"}
